# SIAE primary – inhibitors of human sialic acid acetylesterase SIAE | SIAE FP-Rh probe binding, fluorescence polarization | Q9HAT2 | hit rate 0.69% among 370,000 | inhibition, % at 9.66 µM;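 active means inhibition above a cutoff: mean of compounds within the control limits plus 3 SD of those, cut at about 17% in these data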
# mABHD4 FP – inhibits mouse alpha/beta hydrolase domain 4; Q8VD66; purified mABHD4, FP-Rh probe fluorescence polarization; inhibition, % at 8.92 µM; hit rate 0.54% among 370,000; AID 720543;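 active means inhibition exceeding the mean over every tested compound plus 3 SD, cut at about 30% in these data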
#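 System: mouse ABHD4 enzyme, wild type / Medium: HEPES pH 7.0, NaCl, Pluronic buffer / Reagent: FP-Rh activity-based fluorescent probe / Control set: S159A mutant high control, sample median low control / Detection: fluorescence polarization with parallel and perpendicular emission, 525/598 nm / Schedule: 45 min + 60 min at 25 °C / Compound dosing: 8.92 µM, single dose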
# TCR CD3 inh – blocks the human TCR-CD3 interaction; TAMRA-labeled TCR probe fluorescence, biochemical; inhibition, % at 9.4 µM; hit rate 0.37% among 360,000; AID 651800;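 further: recombinant mutant TCR 2C K166C tagged with TAMRA read by polarization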
# pPAFAH FP inh – inhibitors of human plasma PAF acetylhydrolase (pPAFAH) | Q13093 | recombinant pPAFAH, FP-rhodamine probe fluorescence polarization | inhibition, % at 3.39 µM | hit rate 1.5% among 330,000 | AID 463082;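 active means inhibition above the mean inhibition across the screen plus 3 SD, cut at about 25% in these data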;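 further: inhibitors block binding of the rhodamine activity-based probe so polarization drops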
# Target sequence (Q13093 whole entry, looked up): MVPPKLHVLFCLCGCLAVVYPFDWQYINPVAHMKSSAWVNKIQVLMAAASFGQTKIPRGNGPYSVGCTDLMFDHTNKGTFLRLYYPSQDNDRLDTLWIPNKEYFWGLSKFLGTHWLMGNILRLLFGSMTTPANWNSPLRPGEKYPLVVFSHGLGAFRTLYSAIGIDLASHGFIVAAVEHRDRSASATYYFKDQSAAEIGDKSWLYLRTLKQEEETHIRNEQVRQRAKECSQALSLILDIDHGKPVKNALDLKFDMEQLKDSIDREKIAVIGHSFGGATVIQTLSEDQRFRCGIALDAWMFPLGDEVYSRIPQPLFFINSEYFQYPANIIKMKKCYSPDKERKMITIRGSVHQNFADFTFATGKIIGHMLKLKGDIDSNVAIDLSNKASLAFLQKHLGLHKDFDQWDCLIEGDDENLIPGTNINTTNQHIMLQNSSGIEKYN
# HTRA1 inh – HTRA1 (human) protease inhibition. Q92743. inhibition, % at 5.96 µM. hit rate 0.5% among 340,000. AID 504803. recombinant HTRA1, FP-rhodamine activity-based probe, fluorescence polarization; in the data active means inhibition above about 36%
# BSA probe FL – interferes with TAMRA-BSA probe, flagging TCR-CD3 hits; shares compounds with TCR CD3 inh; TAMRA-labeled BSA probe fluorescence counterscreen; inhibition, % at 9.4 µM; hit rate 10% among 1,200; AID 652035; in the data active means inhibition above about 23%
# TCR-CD3 inh conf – confirmation of human TCR-CD3 interaction inhibitors. shares compounds with TCR CD3 inh. TAMRA-labeled TCR probe fluorescence binding assay. inhibition, % at 9.4 µM. hit rate 48% among 1,200
# A number is an active result; i = inactive; nt = no result given. Only some compounds are listed: those with a hit (about 2.3% of all), similar ones and a draw of the others. Unless noted, no stated cut-off is given here; in the data, active means inhibition above about 19%; inactive means the rest.
SMILES,SIAE primary,mABHD4 FP,TCR CD3 inh,pPAFAH FP inh,HTRA1 inh,BSA probe FL,TCR-CD3 inh conf
COc1ccc(NC(=O)CN(C)C(=O)/C=C/c2cn(-c3ccccc3)nc2-c2ccc(F)cc2)cc1,i,i,i,i,i,nt,nt
O=C(O)c1ccc(NS(=O)(=O)c2cccc(C(=O)Nc3ccc(Br)cc3)c2)cc1,i,i,i,i,i,nt,nt
O=C(COc1coc(CN2CCc3ccccc3C2)cc1=O)Nc1cccc(Cl)c1,i,i,i,i,i,nt,nt
Cc1ccc(C(=O)CCC(=O)NNC(=O)c2ccccc2O)cc1,i,i,21,i,i,i,23
Cc1cc(=O)[nH]c(/N=C(\N)Nc2ccc3c(c2)OCCO3)n1,i,i,i,i,i,nt,nt
CCCNC(=O)C[C@H]1CC[C@H]2[C@@H](COc3ccc(NC(=O)Nc4ccc(C#N)cc4)cc3C(=O)N2C)O1,i,i,nt,nt,nt,nt,nt
O=C1CNC(=S)N1CCc1ccc(O)c(O)c1,i,i,31.0,i,nt,i,26.7
Cc1ccc(C)c(N(CC(=O)Nc2ccc(-c3nc4ccc(C)cc4s3)cc2)S(C)(=O)=O)c1,i,i,20,i,i,i,i
COCCNc1nc(NCc2ccccc2OC)c2sccc2n1,i,i,i,nt,nt,nt,nt
COc1ccc(C2CCC3(CCC(=O)N3CCOC(=O)NCc3ccc(Cl)cc3)CC2)cc1 (stereo not drawn),i,i,nt,nt,nt,nt,nt
O=C(NNC(=O)c1ccc2ccccc2c1O)c1ccccc1Cl,i,i,28.9,i,i,i,35.2
COc1ccc(S(=O)(=O)Cc2ccc(C(=O)NCc3ccco3)o2)cc1,i,i,i,i,i,nt,nt
CSCCNC(=O)C1(C)CCN1C(=O)c1ccc(C(C)(C)C)cc1 (stereo not drawn),i,i,i,nt,nt,nt,nt
COC(=O)CC1(C(=O)OC)Nc2cc(Cl)c(Cl)cc2S(=O)(=O)N1O (stereo not drawn),i,i,38,nt,i,i,29
CNC(=O)C[C@H]1CC[C@H]2[C@@H](COc3ccc(NC(=O)Nc4ccccc4)cc3C(=O)N2C)O1,i,i,nt,nt,nt,nt,nt
Cc1ccc(S(=O)(=O)N2CCC(=O)N(C(CO)C(C)C)CC2)cc1 (stereo not drawn),i,i,103,i,i,i,i
C/C(=N\NC(=O)c1ccc(CN2CCc3ccccc3C2)cc1)c1ccccc1O,i,i,25,i,i,i,i
COc1ccccc1NC(=O)c1c(Nc2ccccc2C)sc(C(=O)Nc2cccc(Cl)c2)c1N,i,i,21,i,i,i,i
CN1CCCN(C(=O)C2CCN(c3ncnc4c3sc3cccc(F)c34)CC2)CC1,i,i,nt,nt,nt,nt,nt
O=S(=O)(c1ccc2nc(-c3ccccc3)[nH]c2c1)N1CCN(c2ccc(Cl)cc2)CC1,i,i,38,i,i,i,i
CC(C)(C)c1ccc(CC(=O)N2CCC2(C)C(=O)NS(=O)(=O)c2ccc(Cl)s2)cc1 (stereo not drawn),i,i,i,nt,nt,nt,nt
CCC(C)CN1C(=O)CN(S(C)(=O)=O)CC1(C)C(=O)Nc1c(C)cccc1C (stereo not drawn),i,i,i,nt,nt,nt,nt
N#CCC(=O)Nc1ccc(C(=O)OCC(=O)NC2CCCc3ccccc32)cc1 (stereo not drawn),i,i,20,i,i,i,i
N#CCC(=O)Nc1ccc(C(=O)OCC(=O)Nc2cccc(C(F)(F)F)c2)cc1,i,i,35,i,i,i,i
CCOC(=O)Cc1csc(NC(=O)c2sc3nc4cc(C)ccc4cc3c2N)n1,i,i,i,i,i,nt,nt
SMILES,SIAE primary,mABHD4 FP,TCR CD3 inh,pPAFAH FP inh,HTRA1 inh,BSA probe FL,TCR-CD3 inh conf
COC(=O)[C@H](C(C)C)N(CCCc1cn(Cc2ccc(C)cc2)nn1)S(=O)(=O)c1ccccc1Br,i,i,nt,nt,nt,nt,nt
COc1ccc(C(=O)NCC(c2ccc3c(c2)OCO3)N2CCN(c3ccc(OC)cc3)CC2)cc1 (stereo not drawn),i,i,23.6,i,i,i,i
O=C(CC1CCCC1)NNC(=O)c1ccccc1O,i,i,29,nt,i,i,23
Cc1cccc(/C=N/NC(=O)c2c(-c3ccccc3)noc2C)c1O,i,i,23.7,i,i,i,i
Cc1ccc(NC(=O)CN(C)C(=O)c2ccc(NS(=O)(=O)c3cccc([N+](=O)[O-])c3)cc2)cc1,i,i,i,i,i,nt,nt
COc1ccc(NC(=O)CN(C)C(=O)/C=C/c2cn(-c3ccccc3)nc2-c2ccc(C)cc2)cc1,i,i,32,i,i,i,i
COc1ccc(C2C(C#N)=C(N)OC3=C2C(=O)CCC3)cc1Cn1nc(C)c([N+](=O)[O-])c1C (stereo not drawn),i,i,42,i,i,i,i
COc1cc(/C=N/NC(=O)COc2cccc(F)c2)ccc1OS(=O)(=O)c1ccc(C)cc1,i,i,i,i,i,nt,nt
